Target: T1, C-X-C chemokine receptor type 4 (Homo sapiens, UniProt P61073)
Test: Competitive inhibition of [125I]-CXCL12 binding to CXCR4 in human Jurkat cells at 1 uM in absence of ZnCl2 after 2 hrs by gamma counting analysis relative to control
Assay type: cell-based
Conditions: not given

T1 sequence (P61073 whole entry): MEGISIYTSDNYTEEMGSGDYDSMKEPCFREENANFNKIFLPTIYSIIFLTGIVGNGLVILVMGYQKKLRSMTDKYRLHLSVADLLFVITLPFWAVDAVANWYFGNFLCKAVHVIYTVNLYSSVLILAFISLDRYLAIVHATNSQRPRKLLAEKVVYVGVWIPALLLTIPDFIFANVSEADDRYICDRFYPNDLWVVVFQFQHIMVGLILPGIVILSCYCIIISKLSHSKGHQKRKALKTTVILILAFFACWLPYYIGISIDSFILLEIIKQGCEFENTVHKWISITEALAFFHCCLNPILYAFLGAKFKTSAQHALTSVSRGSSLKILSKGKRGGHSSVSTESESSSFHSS

SMILES | inhibition [%]
c1ccc(CN(Cc2cccc(-c3ccc(CN4CCCNCCNCCCNCC4)cc3)c2)Cc2ccccn2)nc1 | 38.3
c1ccc(CN(Cc2ccc(-c3cccc(CN4CCCNCCNCCCNCC4)c3)cc2)Cc2ccccn2)nc1 | 10.9
c1ccc(CN(Cc2ccc3c(c2)-c2cc(CN4CCCNCCNCCCNCC4)ccc2OCCCO3)Cc2ccccn2)nc1 | 32.5
c1ccc(CN(Cc2ccccn2)Cc2ccccc2-c2cccc(CN3CCCNCCNCCCNCC3)c2)nc1 | 41.9
c1ccc(CN(Cc2cccc(-c3cccc(CN4CCCNCCNCCCNCC4)c3)c2)Cc2ccccn2)nc1 | 46.6
c1ccc(CN(Cc2ccc3c(c2)-c2cc(CN4CCCNCCNCCCNCC4)ccc2OCO3)Cc2ccccn2)nc1 | 54.4

System: not listed separately
Test: Cytotoxicity against human MT4 cells in absence of ZnCl2
Assay type: cell-based
Conditions: not given

SMILES | CC50 [nM]
c1ccc(CN(Cc2cccc(-c3ccc(CN4CCCNCCNCCCNCC4)cc3)c2)Cc2ccccn2)nc1 | > 10000
c1ccc(CN(Cc2ccc(-c3cccc(CN4CCCNCCNCCCNCC4)c3)cc2)Cc2ccccn2)nc1 | > 10000
c1ccc(CN(Cc2ccc3c(c2)-c2cc(CN4CCCNCCNCCCNCC4)ccc2OCCCO3)Cc2ccccn2)nc1 | > 10000
c1ccc(CN(Cc2ccccn2)Cc2ccccc2-c2cccc(CN3CCCNCCNCCCNCC3)c2)nc1 | > 10000
c1ccc(CN(Cc2cccc(-c3cccc(CN4CCCNCCNCCCNCC4)c3)c2)Cc2ccccn2)nc1 | > 10000
c1ccc(CN(Cc2ccc3c(c2)-c2cc(CN4CCCNCCNCCCNCC4)ccc2OCO3)Cc2ccccn2)nc1 | > 10000

Target: T1, C-X-C chemokine receptor type 4
Test: Competitive inhibition of [125I]-CXCL12 binding to CXCR4 in human Jurkat cells at 1 uM in presence of ZnCl2 after 2 hrs by gamma counting analysis relative to control
Assay type: cell-based
Conditions: not given

SMILES | inhibition [%]
c1ccc(CN(Cc2cccc(-c3ccc(CN4CCCNCCNCCCNCC4)cc3)c2)Cc2ccccn2)nc1 | 119
c1ccc(CN(Cc2ccc(-c3cccc(CN4CCCNCCNCCCNCC4)c3)cc2)Cc2ccccn2)nc1 | 101
c1ccc(CN(Cc2ccc3c(c2)-c2cc(CN4CCCNCCNCCCNCC4)ccc2OCCCO3)Cc2ccccn2)nc1 | 97.1
c1ccc(CN(Cc2ccccn2)Cc2ccccc2-c2cccc(CN3CCCNCCNCCCNCC3)c2)nc1 | 100
c1ccc(CN(Cc2cccc(-c3cccc(CN4CCCNCCNCCCNCC4)c3)c2)Cc2ccccn2)nc1 | 105
c1ccc(CN(Cc2ccc3c(c2)-c2cc(CN4CCCNCCNCCCNCC4)ccc2OCO3)Cc2ccccn2)nc1 | 95.6

Target: T1, C-X-C chemokine receptor type 4
Test: Competitive inhibition of TAMRAAc-TZ14011 binding to CXCR4 (unknown origin) expressed in CHO cells at 1 uM in absence of ZnCl2 by NanoBRET assay relative to control
Assay type: cell-based
Conditions: not given
Summary of the method: (§1)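 Single-point competition in CHO cells stably expressing N-terminally Nluc-tagged CXCR4 (5 x 10^4 cells, seeded 24 h earlier at 37 °C, 5% CO2, medium then replaced with OptiMEM). Cells were incubated with 10 nM TAMRA-Ac-TZ14011 plus 1 µM compound, without or with 10 µM ZnCl2 (10 eq), for 1 h at 25 °C. Furimazine was added and BRET read as acceptor (>610 nm) over donor (460 nm). Inhibition is relative to no compound and to excess Ac-TZ14011; mean ± SEM, n = 3.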

SMILES | inhibition [%]
c1ccc(CN(Cc2cccc(-c3ccc(CN4CCCNCCNCCCNCC4)cc3)c2)Cc2ccccn2)nc1 | 35.6
c1ccc(CN(Cc2ccc(-c3cccc(CN4CCCNCCNCCCNCC4)c3)cc2)Cc2ccccn2)nc1 | 89.7
c1ccc(CN(Cc2ccc3c(c2)-c2cc(CN4CCCNCCNCCCNCC4)ccc2OCCCO3)Cc2ccccn2)nc1 | 50.4
c1ccc(CN(Cc2ccccn2)Cc2ccccc2-c2cccc(CN3CCCNCCNCCCNCC3)c2)nc1 | 56
c1ccc(CN(Cc2cccc(-c3cccc(CN4CCCNCCNCCCNCC4)c3)c2)Cc2ccccn2)nc1 | 40.4
c1ccc(CN(Cc2ccc3c(c2)-c2cc(CN4CCCNCCNCCCNCC4)ccc2OCO3)Cc2ccccn2)nc1 | 43.5

System: Human immunodeficiency virus 1
Test: Antiviral activity against R5 tropic HIV-1 NL(AD8) infected in human MT4 cells assessed as protection against virus-induced cytopathic effect at 10 uM in absence of ZnCl2 after 5 days by MTT assay
Assay type: functional
Conditions: Human immunodeficiency virus 1, NL(AD8), MT4, 120 h

SMILES | inhibition at 10 µM [%]
c1ccc(CN(Cc2cccc(-c3ccc(CN4CCCNCCNCCCNCC4)cc3)c2)Cc2ccccn2)nc1 | < 30
c1ccc(CN(Cc2ccc(-c3cccc(CN4CCCNCCNCCCNCC4)c3)cc2)Cc2ccccn2)nc1 | < 30
c1ccc(CN(Cc2ccc3c(c2)-c2cc(CN4CCCNCCNCCCNCC4)ccc2OCCCO3)Cc2ccccn2)nc1 | < 30
c1ccc(CN(Cc2ccccn2)Cc2ccccc2-c2cccc(CN3CCCNCCNCCCNCC3)c2)nc1 | < 30
c1ccc(CN(Cc2cccc(-c3cccc(CN4CCCNCCNCCCNCC4)c3)c2)Cc2ccccn2)nc1 | < 30
c1ccc(CN(Cc2ccc3c(c2)-c2cc(CN4CCCNCCNCCCNCC4)ccc2OCO3)Cc2ccccn2)nc1 | < 30

Target: T1, C-X-C chemokine receptor type 4
Test: Competitive inhibition of TAMRAAc-TZ14011 binding to CXCR4 (unknown origin) expressed in CHO cells in presence of ZnCl2 by NanoBRET assay relative to control
Assay type: cell-based
Conditions: not given
Summary of the method: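 Cells were incubated with 10 nM TAMRA-Ac-TZ14011 and compound plus ZnCl2 (10 eq). Furimazine was added and BRET ratio taken as >610 nm over 460 nm emission. Inhibition is scaled between no compound and excess Ac-TZ14011.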

SMILES | IC50 [nM]
c1ccc(CN(Cc2ccccn2)Cc2ccccc2-c2cccc(CN3CCCNCCNCCCNCC3)c2)nc1 | 7.9

Target: T1, C-X-C chemokine receptor type 4
Test: Competitive inhibition of TAMRAAc-TZ14011 binding to CXCR4 (unknown origin) expressed in CHO cells at 1 uM in presence of ZnCl2 by NanoBRET assay relative to control
Assay type: cell-based
Conditions: not given
Summary of the method: as §1

SMILES | inhibition [%]
c1ccc(CN(Cc2cccc(-c3ccc(CN4CCCNCCNCCCNCC4)cc3)c2)Cc2ccccn2)nc1 | 105
c1ccc(CN(Cc2ccc(-c3cccc(CN4CCCNCCNCCCNCC4)c3)cc2)Cc2ccccn2)nc1 | 78.2
c1ccc(CN(Cc2ccc3c(c2)-c2cc(CN4CCCNCCNCCCNCC4)ccc2OCCCO3)Cc2ccccn2)nc1 | 81.8
c1ccc(CN(Cc2ccccn2)Cc2ccccc2-c2cccc(CN3CCCNCCNCCCNCC3)c2)nc1 | 102
c1ccc(CN(Cc2cccc(-c3cccc(CN4CCCNCCNCCCNCC4)c3)c2)Cc2ccccn2)nc1 | 88.4
c1ccc(CN(Cc2ccc3c(c2)-c2cc(CN4CCCNCCNCCCNCC4)ccc2OCO3)Cc2ccccn2)nc1 | 88.5

System: Human immunodeficiency virus 1
Test: Antiviral activity against X4 tropic HIV-1 NL4-3 infected in human MT4 cells assessed as protection against virus-induced cytopathic effect in absence of ZnCl2 after 5 days by MTT assay
Assay type: functional, organism-based
Conditions: Human immunodeficiency virus 1, NL4-3, MT4, 120 h
Summary of the method: (§2)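 Protection of MT-4 cells from X4 HIV-1 NL4-3 cytopathicity. Infected cells (MOI 0.001, 2.0 × 10^4 cells/well) received graded compound concentrations, without or with ZnCl2 (10 eq), for 5 days at 37 °C. Viable cells were counted by MTT. EC50 is the concentration giving 50% protection; mean of at least three independent experiments.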

SMILES | EC50 [nM]
c1ccc(CN(Cc2cccc(-c3ccc(CN4CCCNCCNCCCNCC4)cc3)c2)Cc2ccccn2)nc1 | 3100
c1ccc(CN(Cc2ccc(-c3cccc(CN4CCCNCCNCCCNCC4)c3)cc2)Cc2ccccn2)nc1 | 800
c1ccc(CN(Cc2ccc3c(c2)-c2cc(CN4CCCNCCNCCCNCC4)ccc2OCCCO3)Cc2ccccn2)nc1 | 580
c1ccc(CN(Cc2ccccn2)Cc2ccccc2-c2cccc(CN3CCCNCCNCCCNCC3)c2)nc1 | 40
c1ccc(CN(Cc2cccc(-c3cccc(CN4CCCNCCNCCCNCC4)c3)c2)Cc2ccccn2)nc1 | 750
c1ccc(CN(Cc2ccc3c(c2)-c2cc(CN4CCCNCCNCCCNCC4)ccc2OCO3)Cc2ccccn2)nc1 | 800

System: Human immunodeficiency virus 1
Test: Antiviral activity against X4 tropic HIV-1 NL4-3 infected in human MT4 cells assessed as protection against virus-induced cytopathic effect in presence of ZnCl2 after 5 days by MTT assay
Assay type: functional, organism-based
Conditions: Human immunodeficiency virus 1, NL4-3, MT4, 120 h
Summary of the method: as §2

SMILES | EC50 [nM]
c1ccc(CN(Cc2cccc(-c3ccc(CN4CCCNCCNCCCNCC4)cc3)c2)Cc2ccccn2)nc1 | 1000
c1ccc(CN(Cc2ccc(-c3cccc(CN4CCCNCCNCCCNCC4)c3)cc2)Cc2ccccn2)nc1 | 1100
c1ccc(CN(Cc2ccc3c(c2)-c2cc(CN4CCCNCCNCCCNCC4)ccc2OCCCO3)Cc2ccccn2)nc1 | 300
c1ccc(CN(Cc2ccccn2)Cc2ccccc2-c2cccc(CN3CCCNCCNCCCNCC3)c2)nc1 | 13
c1ccc(CN(Cc2cccc(-c3cccc(CN4CCCNCCNCCCNCC4)c3)c2)Cc2ccccn2)nc1 | 980
c1ccc(CN(Cc2ccc3c(c2)-c2cc(CN4CCCNCCNCCCNCC4)ccc2OCO3)Cc2ccccn2)nc1 | 870

System: Human immunodeficiency virus 1
Test: Antiviral activity against R5 tropic HIV-1 NL(AD8) infected in human MT4 cells assessed as protection against virus-induced cytopathic effect at 10 uM in presence of ZnCl2 after 5 days by MTT assay
Assay type: functional
Conditions: Human immunodeficiency virus 1, NL(AD8), MT4, 120 h

SMILES | inhibition at 10 µM [%]
c1ccc(CN(Cc2cccc(-c3ccc(CN4CCCNCCNCCCNCC4)cc3)c2)Cc2ccccn2)nc1 | < 30
c1ccc(CN(Cc2ccc(-c3cccc(CN4CCCNCCNCCCNCC4)c3)cc2)Cc2ccccn2)nc1 | < 30
c1ccc(CN(Cc2ccc3c(c2)-c2cc(CN4CCCNCCNCCCNCC4)ccc2OCCCO3)Cc2ccccn2)nc1 | < 30
c1ccc(CN(Cc2ccccn2)Cc2ccccc2-c2cccc(CN3CCCNCCNCCCNCC3)c2)nc1 | < 30
c1ccc(CN(Cc2cccc(-c3cccc(CN4CCCNCCNCCCNCC4)c3)c2)Cc2ccccn2)nc1 | < 30
c1ccc(CN(Cc2ccc3c(c2)-c2cc(CN4CCCNCCNCCCNCC4)ccc2OCO3)Cc2ccccn2)nc1 | < 30

Reference: ChEMBL document CHEMBL4368937, “Design, synthesis and biological evaluation of low molecular weight CXCR4 ligands” (Bioorg Med Chem, 2019)
